According to ChEMBL document CHEMBL1137739, “Synthesis of chlorovinyl sulfones as structural analogs of chalcones and their antiplasmodial activities” (Eur J Med Chem, 2009):

Experiments:
Plasmodium falciparum [1] = experiment: Antimalarial activity as inhibition of chloroquine-resistant Plasmodium falciparum mediated mice (Mus musculus) hemoglobin hydrolysis at 5 mM after 18 hrs; format: functional; design: scale not given: the % may be the effect or the level left
In short: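 Parasite extract was incubated with native mouse haemoglobin, GSH (10 mM as added) and 0.2 M acetate buffer pH 5.4, with inhibitors added in DMSO, at 37 °C for 18 h. Reactions were stopped with reducing sample buffer and run on SDS-PAGE. Digestion was scored by densitometry of the 14 kDa globin band against a DMSO control, as intensity/mm2 ± SD.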

[2] = target: T1, Histidine-rich protein PFHRP-II (Plasmodium falciparum) (UniProt P05227); experiment: Inhibition of acetate buffer-induced hemozoin formation at 1.25 to 25 mM/well after 48 hrs; format: functional; design: scale not given: the % may be the effect or the level left
T1 sequence (whole entry): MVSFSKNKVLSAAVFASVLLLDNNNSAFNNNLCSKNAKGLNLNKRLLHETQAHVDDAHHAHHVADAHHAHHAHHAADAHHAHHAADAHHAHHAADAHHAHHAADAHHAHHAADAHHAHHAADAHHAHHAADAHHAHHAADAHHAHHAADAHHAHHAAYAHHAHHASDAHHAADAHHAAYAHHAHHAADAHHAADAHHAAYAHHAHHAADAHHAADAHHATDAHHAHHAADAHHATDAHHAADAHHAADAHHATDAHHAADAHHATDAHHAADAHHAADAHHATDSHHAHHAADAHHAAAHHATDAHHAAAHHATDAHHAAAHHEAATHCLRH
In short: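 Hemin chloride solution (4 mM, in DMSO) was mixed in triplicate with compounds in DMSO at final 1.25–25 per well. Controls were water or DMSO. Reaction was started with 0.2 M acetate buffer pH 4.4 and run at 37 °C for 48 h. Pellets were centrifuged, washed twice with DMSO, dissolved in 0.2 N NaOH, diluted 1:2 in 0.1 N NaOH, and absorbance read at 405 nm.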

Plasmodium berghei [3] = experiment: Antimalarial activity as reduced parasitaemia at day 4 in Peter's assay against Plasmodium berghei ANKA infected in NIH mice (Mus musculus) at 25 mg/kg intraperitoneal dose 2 hrs post infection then daily for 4 days; format: functional; design: scale not given: the % may be the effect or the level left
In short: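 Chloroquine reference arm: NIH mice (18–23 g) were infected i.p. with 10^6 P. berghei-infected red cells and given 25 mg/kg once daily for 4 days, starting 2 h post-infection. Day-4 parasitemia was counted on Giemsa-stained smears, expressed relative to untreated controls, with survival recorded.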

Plasmodium berghei [4] = experiment: Antimalarial activity as survival at day 4 in Peter's assay against Plasmodium berghei ANKA infected NIH mice (Mus musculus) at 25 mg/kg intraperitoneal dose 2 hrs post infection then daily for 4 days; format: functional
In short: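 NIH mice (18–23 g) were infected i.p. with 10^6 P. berghei-infected erythrocytes. Dosing started 2 h later, i.p. once daily for 4 days, with compounds at 20 mg/kg and chloroquine at 25 mg/kg, from 0.1 M DMSO stocks diluted in 2% saline–Tween 20. Day-4 parasitaemia was read from Giemsa smears as % of untreated control, and survival as % of mice. Analysis used one-way ANOVA and t-tests.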

Plasmodium falciparum [5] = experiment: Antimalarial activity as parasite development after 48 hrs against chloroquine-sensitive Plasmodium falciparum W2 by FACS analysis; format: functional, organism-based; conditions: W2, 48 h, in the assay text read “chloroquine-resistant” for “chloroquine-sensitive”
In short: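 Sorbitol-synchronized ring-stage P. falciparum W2, started at 0.1% parasitemia, grown in RPMI-1640 with 10% human serum under 3% O2/6% CO2/91% N2. Inhibitors were added from 1000× DMSO stocks for 48 h with no medium change. Cells were fixed in 1% formaldehyde/PBS pH 7.4 for 48 h at room temperature, then stained with 1 nM YOYO in 0.1% Triton X-100/PBS. Nucleated erythrocytes were counted by flow cytometry. IC50 came from nonlinear fits of % control parasitemia against concentration, duplicate experiments.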

Plasmodium berghei [6] = experiment: Antimalarial activity as survival in Peter's assay at day 4 against Plasmodium berghei ANKA infected in NIH mice (Mus musculus) at 20 mg/kg intraperitoneal dose 2 hrs post infection then daily over 4 days
Plasmodium berghei [7] = experiment: Antimalarial activity as reduced parasitaemia at day 4 in Peter's assay against Plasmodium berghei ANKA infected in NIH mice (Mus musculus) at 20 mg/kg intraperitoneal dose 2 hrs post infection then daily over 4 days; format: functional; design: scale not given: the % may be the effect or the level left
In short: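 NIH mice (18–23 g) were infected i.p. with 10^6 P. berghei-infected red cells. Compound was dissolved in DMSO (0.1 M), diluted in 2% saline–Tween 20, and given at 20 mg/kg i.p. once daily for 4 days, starting 2 h after infection. Day-4 parasitemia was read from Giemsa-stained smears as % of untreated controls. Survival was also recorded. Analysis used one-way ANOVA and t-tests.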

Structure (SMILES): CCN(CC)CCCC(C)Nc1ccnc2cc(Cl)ccc12 (stereo not drawn) [CHLOROQUINE]
- Activity (Plasmodium falciparum [1]): 26.92%
- Activity [2]: 84.2%
- Activity (Plasmodium berghei [3]): 3%
- Activity (Plasmodium berghei [4]): 30 days

Structure (SMILES): O=S(=O)(/C(Cl)=C/c1cc2ccccc2nc1Cl)c1ccccc1
- Activity (Plasmodium falciparum [1]): 28.49%
- Activity [2]: < 5%
- IC50 (Plasmodium falciparum [5]): 25 nM

Structure (SMILES): COc1cc(/C=C(\Cl)S(=O)(=O)c2ccccc2)cc(OC)c1OC
- Activity (Plasmodium falciparum [1]): <5%
- Activity [2]: < 5%
- IC50 (Plasmodium falciparum [5]): 10000 nM

Structure (SMILES): O=S(=O)(/C(Cl)=C/c1ccc2ccccc2c1)c1ccccc1
- Activity (Plasmodium falciparum [1]): 84.59%
- Activity [2]: < 5%
- IC50 (Plasmodium falciparum [5]): 58 nM
- Activity (Plasmodium berghei [6]): 72%
- Activity (Plasmodium berghei [7]): 6.25%

Structure (SMILES): COc1ccc(/C=C(\Cl)S(=O)(=O)c2ccccc2)cc1
- Activity (Plasmodium falciparum [1]): <5%
- Activity [2]: < 5%
- IC50 (Plasmodium falciparum [5]): 470 nM

Structure (SMILES): O=S(=O)(/C(Cl)=C/c1ccccc1Cl)c1ccccc1
- Activity (Plasmodium falciparum [1]): 65.81%
- Activity [2]: < 5%
- IC50 (Plasmodium falciparum [5]): > 10000 nM

Structure (SMILES): COc1cc(OC)c(/C=C(\Cl)S(=O)(=O)c2ccccc2)c(OC)c1
- Activity (Plasmodium falciparum [1]): <5%
- Activity [2]: < 5%
- IC50 (Plasmodium falciparum [5]): 10000 nM

Structure (SMILES): O=S(=O)(/C(Cl)=C/c1ccc(Cl)cc1)c1ccccc1
- Activity (Plasmodium falciparum [1]): 74.92%
- Activity [2]: < 5%
- IC50 (Plasmodium falciparum [5]): 83 nM

Structure (SMILES): CC(C)CC(=O)N[C@H](C(=O)N[C@H](C(=O)N[C@@H](CC(C)C)[C@@H](O)CC(=O)N[C@@H](C)C(=O)N[C@@H](CC(C)C)[C@@H](O)CC(=O)O)C(C)C)C(C)C [PEPSTATIN]
- Activity (Plasmodium falciparum [1]): 93.77%

Structure (SMILES): O=S(=O)(/C(Cl)=C/c1ccc(F)cc1)c1ccccc1
- Activity (Plasmodium falciparum [1]): 52.72%
- Activity [2]: < 5%
- IC50 (Plasmodium falciparum [5]): > 10000 nM

Structure (SMILES): O=S(=O)(/C(Cl)=C/c1ccc(Cl)c(Cl)c1)c1ccccc1
- Activity (Plasmodium falciparum [1]): 95.04%
- Activity [2]: < 5%
- IC50 (Plasmodium falciparum [5]): 59 nM
- Activity (Plasmodium berghei [6]): 50%
- Activity (Plasmodium berghei [7]): 13.4%

Structure (SMILES): O=S(=O)(/C(Cl)=C/c1ccc2c(c1)OCO2)c1ccccc1
- Activity (Plasmodium falciparum [1]): 37.34%
- Activity [2]: < 5%
- IC50 (Plasmodium falciparum [5]): 53 nM

Structure (SMILES): O=S(=O)(/C(Cl)=C/c1ccc(Cl)cc1Cl)c1ccccc1
- Activity (Plasmodium falciparum [1]): 75.3%
- Activity [2]: < 5%
- IC50 (Plasmodium falciparum [5]): 960 nM

Structure (SMILES): CC(=O)N[C@@H](CC(C)C)C(=O)N[C@@H](CC(C)C)C(=O)N[C@H](C=O)CCCNC(=N)N [LEUPEPTIN]
- Activity (Plasmodium falciparum [1]): 89.75%

Structure (SMILES): O=[N+]([O-])c1ccc(/C=C(\Cl)S(=O)(=O)c2ccccc2)cc1
- Activity (Plasmodium falciparum [1]): 79.19%
- Activity [2]: < 5%
- IC50 (Plasmodium falciparum [5]): 73 nM

Structure (SMILES): O=S(=O)(/C(Cl)=C/c1cccc2ccccc12)c1ccccc1
- Activity (Plasmodium falciparum [1]): 76.69%
- Activity [2]: < 5%
- IC50 (Plasmodium falciparum [5]): 75 nM

Structure (SMILES): O=S(=O)(/C(Cl)=C/c1ccccc1)c1ccccc1
- Activity (Plasmodium falciparum [1]): 59.33%
- Activity [2]: < 5%
- IC50 (Plasmodium falciparum [5]): > 10000 nM

Structure (SMILES): COc1cc(OC)c(OC)cc1/C=C(\Cl)S(=O)(=O)c1ccccc1
- Activity (Plasmodium falciparum [1]): 11.07%
- Activity [2]: < 5%
- IC50 (Plasmodium falciparum [5]): > 10000 nM

Structure (SMILES): N#Cc1ccc(/C=C(\Cl)S(=O)(=O)c2ccccc2)cc1
- Activity (Plasmodium falciparum [1]): 44.73%
- Activity [2]: < 5%
- IC50 (Plasmodium falciparum [5]): > 10000 nM
